Results reported in ChEMBL document CHEMBL4393719, “Tetrahydro-3-benzazepines with fluorinated side chains as NMDA and σ1 receptor antagonists: Synthesis, receptor affinity, selectivity and antiallodynic activity” (Eur J Med Chem, 2019).
Activity calls are given as the source filed them.

Experiments:
[1] = Drug metabolism in mouse liver microsomes at 1 uM incubated for 1 hr in presence of NADPH by UPLC-MS analysis; type: ADME, Microsome; conditions: read-out: Drug metabolism
Summary of the method: (§1)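 Liver microsomes, compound 1 µM, 37 °C for 1 h in 50 mM Na/K phosphate pH 7.4, 3 mM MgCl2, NADPH-regenerating system, CYP 0.3 nmol/mL. Aliquots at 0, 10, 20, 40, 60 min quenched with cold acetonitrile, supernatants by UPLC-MS/MS; % parent remaining at end reported. Terfenadine as positive control.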

[2] = target: Sodium-dependent dopamine transporter (Homo sapiens) (UniProt Q01959); assay: Displacement of [3H]GBR12935 from human DAT at 1 uM after 120 mins by scintillation counting method relative to control
Summary of the method: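 DAT-enriched human membranes (5 µg), 2 nM [3H]GBR12935 in 50 mM Tris-HCl/100 mM NaCl pH 7.4, 0.1% DMSO, 120 min at 4 °C; 10 µM GBR12909 for nonspecific binding. Compound at 1 µM; displacement measured after filtration.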

[3] = Drug metabolism in human liver microsomes at 1 uM incubated for 1 hr in presence of NADPH by UPLC-MS analysis; type: ADME, Microsome; conditions: read-out: Drug metabolism; summary of the method: as §1
[4] = Stability of compound in phosphate buffer at pH 7.4 after 24 hrs by HPLC analysis; type: physicochemical; conditions: pH 7.4, 24 h
Summary of the method: (§2)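 Compound (25 μL of 10 mM DMSO stock) added to 1 mL aqueous buffered solution, pH 2 or pH 7.4, stirred 24 h at room temperature, analyzed by HPLC-MS; deemed stable if peak area remained 95–105%.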

[5] = target: Sodium-dependent noradrenaline transporter (Homo sapiens) (UniProt P23975); assay: Displacement of [3H]nisoxetine from recombinant human norepinephrine transporter at 1 uM after 60 mins by scintillation counting method relative to control
Summary of the method: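 Human NET-enriched membranes (1 μg), 5 nM [3H]nisoxetine in 50 mM Tris-HCl, 120 mM NaCl, 5 mM KCl, pH 7.4, 1% DMSO final; 60 min at 4 °C; 10 μM desipramine for nonspecific binding. Single 1 μM compound; filtration, displacement of radioligand.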

[6] = species on record: Sus scrofa; conditions: at 1 µM
[7] = target: 5-hydroxytryptamine receptor 2B (Homo sapiens) (UniProt P41595); assay: Displacement of [3H]-LSD from recombinant human 5HT2B receptor at 1 uM after 30 mins by scintillation counting method relative to control
Summary of the method: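 Human 5-HT2B-enriched membranes (5 µg), 1 nM [3H]LSD in 50 mM Tris-HCl, 4 mM CaCl2, 1% ascorbic acid, pH 7.4, 0.1% DMSO; 30 min, 37 °C; 50 µM 5-HT for nonspecific binding. Single 1 µM compound concentration; displacement after filtration.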

[8] = tested on: HepG2; assay: Cytotoxicity against human HepG2 assessed as reduction in cell viability at 1 to 100 uM after 20 hrs by MTT assay; type: cell-based; conditions: hepg2, 20 h
Summary of the method: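 HepG2 cells, 3 x 10^4/well, grown 24 h in MEM/10% FBS, then exposed 20 h in serum-free medium to compound at 1, 10, 100 µM (from DMSO solutions). MTT 0.5 mg/mL for 4 h, formazan dissolved in DMSO, OD 550 nm. IC50 taken as lowest concentration giving ≥50% cytotoxicity versus untreated cells; duplicates in two assays (n = 4).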

[9] = target: Sodium-dependent serotonin transporter (Homo sapiens) (UniProt P31645); assay: Displacement of [3H]imipramine from human serotonin transporter at 1 uM after 30 mins by scintillation counting method relative to control
Summary of the method: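 Human SERT-enriched membranes (3.5 μg) incubated 30 min at 27 °C with 3 nM [3H]imipramine in Tris-HCl/120 mM NaCl/5 mM KCl pH 7.4, 0.1% DMSO; 200 μM imipramine for nonspecific binding. Compound at 1 μM; displacement after filtration.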

[10] = target: T1, Mu-type opioid receptor (Homo sapiens, UniProt P35372); assay: Displacement of [3H]DAMGO from human MOR expressed in CHO-K1 cells membranes after 60 mins by micro beta scintillation counting method; type: cell membranes
Summary of the method: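 Human MOR in CHO-K1 membranes (20 µg) with 1 nM [3H]DAMGO in 50 mM Tris-HCl, 5 mM MgCl2, pH 7.4, 27 °C for 60 min. Test compound at five concentrations; 10 µM naloxone defines nonspecific binding. Filtered, washed thrice with ice-cold 10 mM Tris-HCl, counted by liquid scintillation.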

[11] = Drug metabolism in rat liver microsomes at 1 uM incubated for 1 hr in presence of NADPH by UPLC-MS analysis; type: ADME, Microsome; conditions: read-out: Drug metabolism; summary of the method: as §1
[12] = target: T1, Mu-type opioid receptor; assay: Agonist activity at MOR (unknown origin) by cAMP assay; type: functional
[13] = tested on: HepG2; assay: Cytotoxicity against human HepG2 assessed as reduction in cell viability at 1 to 100 uM after 20 hrs by neutral red uptake assay; type: cell-based; conditions: hepg2, 20 h
Summary of the method: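 HepG2 seeded 3 x 10^4/well, 24 h, then 20 h serum-free exposure at 1, 10 or 100 µM. Neutral red 50 µg/mL for 3 h, washed, dye extracted with 50% ethanol/1% acetic acid, OD 550 nm. IC50 assigned as lowest concentration reaching ≥50% cytotoxicity against untreated cells; n = 4 (duplicate, two assays).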

[14] = target: CYP2D6 (Homo sapiens, UniProt P10635); assay: Inhibition of recombinant human CYP2D6 at 1 uM by fluorescence probe substrate-based flurometric analysis; type: ADME
[15] = target: Voltage-gated inwardly rectifying potassium channel KCNH2 (Homo sapiens, UniProt Q12809); assay: Inhibition of human ERG expressed in CHO cells at -80 mV holding potential by automated patch clamp electrophysiology assay; type: cell-based
[16] = target: Alpha-1A adrenergic receptor (Homo sapiens) (UniProt P35348); assay: Displacement of [3H]prazosin from human adrenergic alpha1A receptor at 1 uM after 90 mins by scintillation counting method relative to control
Summary of the method: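 α1A adrenoceptor-enriched human membranes (10 µg), 0.2 nM [3H]prazosin in 50 mM HEPES, 5 mM MgCl2, 1 mM CaCl2, 0.2% BSA, pH 7.4; 90 min at 25 °C; 1 µM prazosin for nonspecific binding. Compound tested at 1 µM; bound ligand collected by filtration.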

[17] = target: Kappa-type opioid receptor (Homo sapiens, UniProt P41145); assay: Inhibition of KOR (unknown origin)
[18] = Stability of compound in aqueous HCl solution at pH 2 after 24 hrs by HPLC analysis; type: physicochemical; conditions: buffer, pH 2, 24 h; summary of the method: as §2
[19] = target: Histamine H1 receptor (Homo sapiens) (UniProt P35367); assay: Displacement of [3H]pyrilamine from human recombinant histamine H1 receptor at 1 uM after 90 mins by scintillation counting method relative to control
Summary of the method: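 Human H1 receptor-enriched membranes (25 μg) with 2.4 nM [3H]pyrilamine in Na+/K+ phosphate buffer pH 7.4, 0.1% DMSO, 90 min, 25 °C; 10 μM triprolidine for nonspecific binding. Single 1 μM test concentration; filtration-based readout of displacement.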

[20] = Displacement of [3H] ifenprodil from GluN2B/GluN1a (unknown origin) expressed in mouse L(tk-) cell membranes incubated for 120 mins by scintillation counting method; set-up: species or system Homo sapiens
Summary of the method: (§3)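 Membranes from mouse L(tk-) cells co-transfected with dexamethasone-inducible GluN1a/GluN2B (1:5), induced 24 h with 4 μM dexamethasone plus 4 μM ketamine.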

[21] = target: T2, Sigma intracellular receptor 2 (Rattus norvegicus, UniProt Q5U3Y7); assay: Displacement of [3H]-di-o-tolylguanidine from sigma2 receptor in rat liver membranes incubated for 120 mins by scintillation counting method; type: cell membranes
T2 sequence (Q5U3Y7 whole entry): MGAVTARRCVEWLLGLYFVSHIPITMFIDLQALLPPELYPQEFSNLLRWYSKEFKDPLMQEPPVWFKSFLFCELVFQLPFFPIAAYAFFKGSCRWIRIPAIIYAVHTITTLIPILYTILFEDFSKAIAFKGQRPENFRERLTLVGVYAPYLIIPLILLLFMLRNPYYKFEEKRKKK

[22] = target: 5-hydroxytryptamine receptor 1A (Homo sapiens) (UniProt P08908); assay: Displacement of [3H]8-OH-DPAT from human 5HT1A receptor at 1 uM incubated for 2 hrs scintillation counting method relative to control
Summary of the method: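 Human 5-HT1A-enriched membranes (10 μg), 2 nM [3H]-8-OH-DPAT, 50 mM Tris-HCl/5 mM MgCl2 pH 7.4, 0.1% DMSO final, 2 h at 37 °C; 10 μM 5-HT for nonspecific binding. Compound at 1 μM; radioligand displacement read after GF/C filtration.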

[23] = target: Sigma non-opioid intracellular receptor 1 (Cavia porcellus, UniProt Q60492); type: cell membranes;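 note: radioligand displacement of [3H]-(+)-pentazocine from guinea pig brain cortex membranes, 120 min incubation, bound radioactivity read by scintillation counting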
[24] = target: Delta-type opioid receptor (Homo sapiens, UniProt P41143); assay: Inhibition of DOR (unknown origin)
[25] = tested on: Mus musculus; assay: Antiallodynic activity in CD-1 mouse model of capsaicin-induced mechanical allodynia assessed as increase in paw withdrawal threshold at 32 mg/kg, sc administered 30 mins before capsaicin addition and measured after 15 mins by von-Frey test; type: functional, organism-based
Summary of the method: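 Female CD-1 mice given compound or HPMC vehicle sc 30 min before intraplantar capsaicin (1 µg in 20 µL, 1% DMSO). 15 min later, electronic von Frey punctate stimulus (0.5 g) at least 5 mm from injection site; paw withdrawal latency, three trials 30 s apart, 50 s cutoff. % antiallodynic effect = [(LTD−LTS)/(CT−LTS)]×100; 6-8 mice per group, ANOVA with Bonferroni.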

[26] = target: Sigma intracellular receptor 2 (Rattus norvegicus) (UniProt Q5U3Y7); assay: Displacement of [3H]-di-o-tolylguanidine from sigma2 receptor in rat liver membranes at 10^-10 to 10^-5 mol/L incubated for 120 mins by scintillation counting method relative to control; type: cell membranes
[27] = target: Sigma non-opioid intracellular receptor 1 (Cavia porcellus) (UniProt Q60492); assay: Displacement of [3H]-(+)-pentazocine from sigma1 receptor in guinea pig brain cortex membranes at 10^-10 to 10^-5 mol/L incubated for 120 mins by scintillation counting method relative to control; type: cell membranes
[28] = species on record: Homo sapiens; assay: Displacement of [3H] ifenprodil from GluN2B/GluN1a (unknown origin) expressed in mouse L(tk-) cell membranes at 10^-10 to 10^-5 mol/L incubated for 120 mins by scintillation counting method relative to control; summary of the method: as §3
[29] = species on record: Sus scrofa; assay: Displacement of [3H]-(+)-MK-801 from NMDA PCP binding site in pig brain cortex membrane at 10 uM incubated for 180 mins by scintillation counting method relative to control; type: cell membranes

T1 sequence (P35372 whole entry): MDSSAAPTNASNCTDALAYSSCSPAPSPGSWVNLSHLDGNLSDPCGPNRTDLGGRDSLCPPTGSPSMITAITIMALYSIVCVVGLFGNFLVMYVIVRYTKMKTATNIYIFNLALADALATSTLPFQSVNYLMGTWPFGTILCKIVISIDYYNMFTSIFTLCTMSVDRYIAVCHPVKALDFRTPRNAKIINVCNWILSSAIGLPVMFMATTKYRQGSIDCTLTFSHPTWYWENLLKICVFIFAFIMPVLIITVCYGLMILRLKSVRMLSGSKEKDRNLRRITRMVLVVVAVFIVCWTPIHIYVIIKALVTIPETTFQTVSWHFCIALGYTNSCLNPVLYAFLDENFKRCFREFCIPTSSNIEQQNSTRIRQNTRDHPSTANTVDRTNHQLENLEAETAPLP
Voltage-gated inwardly rectifying potassium channel KCNH2, sequence (Q12809 whole entry): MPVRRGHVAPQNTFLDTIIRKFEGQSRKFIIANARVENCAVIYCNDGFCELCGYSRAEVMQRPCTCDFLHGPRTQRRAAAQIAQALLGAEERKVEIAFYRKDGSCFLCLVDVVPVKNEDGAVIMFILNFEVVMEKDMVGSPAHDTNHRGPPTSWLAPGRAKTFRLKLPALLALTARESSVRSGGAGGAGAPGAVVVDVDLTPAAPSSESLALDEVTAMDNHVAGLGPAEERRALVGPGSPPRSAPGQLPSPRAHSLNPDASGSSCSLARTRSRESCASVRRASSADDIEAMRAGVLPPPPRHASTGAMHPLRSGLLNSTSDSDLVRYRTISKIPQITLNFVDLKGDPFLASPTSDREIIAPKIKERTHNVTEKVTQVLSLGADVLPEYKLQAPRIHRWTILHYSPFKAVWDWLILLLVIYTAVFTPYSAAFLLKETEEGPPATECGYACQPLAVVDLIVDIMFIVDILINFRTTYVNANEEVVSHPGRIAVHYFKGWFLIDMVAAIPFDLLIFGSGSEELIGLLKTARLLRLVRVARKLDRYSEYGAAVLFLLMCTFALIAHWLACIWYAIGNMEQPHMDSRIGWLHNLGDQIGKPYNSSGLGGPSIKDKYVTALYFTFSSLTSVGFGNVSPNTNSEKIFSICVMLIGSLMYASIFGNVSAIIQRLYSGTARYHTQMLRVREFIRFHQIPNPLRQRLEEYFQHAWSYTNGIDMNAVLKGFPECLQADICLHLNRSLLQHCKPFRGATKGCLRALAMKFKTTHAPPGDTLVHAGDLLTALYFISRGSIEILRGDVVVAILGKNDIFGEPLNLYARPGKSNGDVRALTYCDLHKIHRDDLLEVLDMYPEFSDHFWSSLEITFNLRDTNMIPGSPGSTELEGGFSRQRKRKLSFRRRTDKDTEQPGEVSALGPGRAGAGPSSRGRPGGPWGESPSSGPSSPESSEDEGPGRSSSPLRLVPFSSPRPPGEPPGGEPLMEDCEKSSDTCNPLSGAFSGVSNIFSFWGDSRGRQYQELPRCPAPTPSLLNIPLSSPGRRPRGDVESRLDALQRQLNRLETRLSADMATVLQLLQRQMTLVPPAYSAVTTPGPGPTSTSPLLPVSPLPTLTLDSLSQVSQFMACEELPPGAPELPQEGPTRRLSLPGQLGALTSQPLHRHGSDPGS
5-hydroxytryptamine receptor 2B (Homo sapiens), sequence (P41595 whole entry): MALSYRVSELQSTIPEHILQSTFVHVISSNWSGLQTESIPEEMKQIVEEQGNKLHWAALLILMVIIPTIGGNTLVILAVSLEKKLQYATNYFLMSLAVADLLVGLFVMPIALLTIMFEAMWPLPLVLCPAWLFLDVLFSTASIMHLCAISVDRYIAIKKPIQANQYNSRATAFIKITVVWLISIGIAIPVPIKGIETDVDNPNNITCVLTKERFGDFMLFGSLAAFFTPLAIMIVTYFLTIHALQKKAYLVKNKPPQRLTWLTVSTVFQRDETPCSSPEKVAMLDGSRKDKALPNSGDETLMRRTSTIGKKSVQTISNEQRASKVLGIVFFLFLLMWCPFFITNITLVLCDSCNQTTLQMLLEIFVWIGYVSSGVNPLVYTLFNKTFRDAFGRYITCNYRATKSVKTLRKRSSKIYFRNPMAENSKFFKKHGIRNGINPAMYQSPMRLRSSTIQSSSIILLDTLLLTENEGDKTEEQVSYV
Delta-type opioid receptor, sequence (P41143 whole entry): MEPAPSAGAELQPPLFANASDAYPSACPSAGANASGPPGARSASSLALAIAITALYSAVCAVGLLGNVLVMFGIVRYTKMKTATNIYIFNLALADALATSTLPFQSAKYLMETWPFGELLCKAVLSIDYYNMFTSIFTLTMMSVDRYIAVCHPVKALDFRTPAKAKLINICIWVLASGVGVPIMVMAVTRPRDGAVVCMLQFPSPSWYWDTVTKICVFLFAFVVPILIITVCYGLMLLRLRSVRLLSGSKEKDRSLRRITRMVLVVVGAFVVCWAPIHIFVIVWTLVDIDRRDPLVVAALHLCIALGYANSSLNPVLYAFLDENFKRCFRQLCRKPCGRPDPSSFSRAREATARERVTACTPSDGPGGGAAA
CYP2D6, sequence (P10635 whole entry): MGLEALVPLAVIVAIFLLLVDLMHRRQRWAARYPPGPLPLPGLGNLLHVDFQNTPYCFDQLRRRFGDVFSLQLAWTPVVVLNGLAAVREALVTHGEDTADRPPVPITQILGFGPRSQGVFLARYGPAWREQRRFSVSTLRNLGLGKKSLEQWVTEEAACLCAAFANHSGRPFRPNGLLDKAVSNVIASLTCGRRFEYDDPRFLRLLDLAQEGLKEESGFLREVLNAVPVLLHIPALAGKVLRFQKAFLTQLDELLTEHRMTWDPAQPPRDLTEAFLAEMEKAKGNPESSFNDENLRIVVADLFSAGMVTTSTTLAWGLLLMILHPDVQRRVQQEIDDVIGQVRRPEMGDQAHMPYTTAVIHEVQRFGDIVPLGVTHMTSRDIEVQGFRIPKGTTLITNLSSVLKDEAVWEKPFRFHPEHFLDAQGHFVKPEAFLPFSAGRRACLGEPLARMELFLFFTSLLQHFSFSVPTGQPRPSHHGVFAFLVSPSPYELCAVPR
5-hydroxytryptamine receptor 1A (Homo sapiens), sequence (P08908 whole entry): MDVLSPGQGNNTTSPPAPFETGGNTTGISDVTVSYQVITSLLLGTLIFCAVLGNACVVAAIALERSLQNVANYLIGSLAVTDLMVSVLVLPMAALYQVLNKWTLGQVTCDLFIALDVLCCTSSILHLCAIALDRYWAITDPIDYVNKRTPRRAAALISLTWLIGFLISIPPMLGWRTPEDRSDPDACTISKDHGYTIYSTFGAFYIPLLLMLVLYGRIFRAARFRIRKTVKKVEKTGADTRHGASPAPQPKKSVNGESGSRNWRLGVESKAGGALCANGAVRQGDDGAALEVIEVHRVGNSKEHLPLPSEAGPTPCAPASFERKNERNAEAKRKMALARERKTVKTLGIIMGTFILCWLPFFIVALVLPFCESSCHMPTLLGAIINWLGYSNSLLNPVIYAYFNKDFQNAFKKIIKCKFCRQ
Sodium-dependent serotonin transporter (Homo sapiens), sequence (P31645 whole entry, looked up): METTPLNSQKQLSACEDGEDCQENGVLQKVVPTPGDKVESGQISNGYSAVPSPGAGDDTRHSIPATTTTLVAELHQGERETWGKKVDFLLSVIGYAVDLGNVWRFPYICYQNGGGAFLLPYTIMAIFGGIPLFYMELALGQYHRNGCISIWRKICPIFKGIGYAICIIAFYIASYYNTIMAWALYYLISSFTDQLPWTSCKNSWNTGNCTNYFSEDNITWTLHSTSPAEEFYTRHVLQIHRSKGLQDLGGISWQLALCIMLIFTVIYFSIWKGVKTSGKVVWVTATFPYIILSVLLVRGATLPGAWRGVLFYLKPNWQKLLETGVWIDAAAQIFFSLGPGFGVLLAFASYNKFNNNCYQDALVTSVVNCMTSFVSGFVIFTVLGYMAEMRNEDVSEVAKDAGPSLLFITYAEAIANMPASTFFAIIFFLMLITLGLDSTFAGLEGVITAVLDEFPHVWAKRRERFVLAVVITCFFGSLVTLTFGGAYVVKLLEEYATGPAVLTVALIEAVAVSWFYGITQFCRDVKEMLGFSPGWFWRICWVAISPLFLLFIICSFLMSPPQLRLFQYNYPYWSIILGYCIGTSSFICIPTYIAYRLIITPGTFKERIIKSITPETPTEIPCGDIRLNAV
Kappa-type opioid receptor, sequence (P41145 whole entry): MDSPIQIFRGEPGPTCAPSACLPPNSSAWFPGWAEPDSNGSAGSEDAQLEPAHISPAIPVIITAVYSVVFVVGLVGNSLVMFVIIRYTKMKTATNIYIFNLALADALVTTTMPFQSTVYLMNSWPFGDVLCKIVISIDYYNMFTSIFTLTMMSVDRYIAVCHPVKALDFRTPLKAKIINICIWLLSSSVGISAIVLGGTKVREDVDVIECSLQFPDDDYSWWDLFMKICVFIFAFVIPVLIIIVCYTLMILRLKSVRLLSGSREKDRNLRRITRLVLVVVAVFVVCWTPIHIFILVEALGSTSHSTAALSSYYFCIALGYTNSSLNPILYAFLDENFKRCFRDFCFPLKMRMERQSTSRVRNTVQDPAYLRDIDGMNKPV
Histamine H1 receptor (Homo sapiens), sequence (P35367 whole entry): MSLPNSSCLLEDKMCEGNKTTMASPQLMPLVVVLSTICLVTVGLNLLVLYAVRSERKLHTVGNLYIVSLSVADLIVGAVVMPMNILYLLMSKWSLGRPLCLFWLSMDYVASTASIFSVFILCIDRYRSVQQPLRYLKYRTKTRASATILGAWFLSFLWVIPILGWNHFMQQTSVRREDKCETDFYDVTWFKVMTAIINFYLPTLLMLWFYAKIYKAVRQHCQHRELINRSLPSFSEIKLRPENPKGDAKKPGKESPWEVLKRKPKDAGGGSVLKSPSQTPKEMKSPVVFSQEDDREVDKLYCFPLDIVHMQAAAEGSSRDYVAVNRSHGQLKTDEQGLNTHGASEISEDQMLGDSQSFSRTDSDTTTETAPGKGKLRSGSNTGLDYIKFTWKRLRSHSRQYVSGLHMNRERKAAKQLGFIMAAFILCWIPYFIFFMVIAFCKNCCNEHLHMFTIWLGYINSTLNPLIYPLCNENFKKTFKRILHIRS

For `FC(CCN1CCc2ccccc2CC1)Cc1ccccc1` (stereo unspecified), which metabolised at 1 h, 1 µM [1] is on record?
The metabolised at 1 h, 1 µM was 100%.

And the inhibition [2]?
Its inhibition is under 50%.

What about the metabolised at 1 h, 1 µM [3] of the same molecule?
Its metabolised at 1 h, 1 µM is 100%.

What about the Stability [4] of the same molecule?
The Stability was “Stable”.

What about the inhibition [5] of the same molecule?
Its inhibition is under 50%.

What about the inhibition [6] of the same molecule?
Its inhibition is 0%.

What about the inhibition [7] of the same molecule?
The inhibition was under 50%.

What about the Activity [8] of the same molecule?
Its Activity is “Toxic”.

What about the inhibition [9] of the same molecule?
Its inhibition is under 50%.

And the Ki [10]?
The Ki was 406 nM.

And the metabolised at 1 h, 1 µM [11]?
The metabolised at 1 h, 1 µM was 100%.

And the EC50 [12]?
The EC50 was over 10000 nM.

What about the Activity [13] of the same molecule?
The Activity was “Toxic”.

And the inhibition at 1 µM [14]?
The inhibition at 1 µM was 85%.

What about the IC50 [15] of the same molecule?
The IC50 was 1180 nM.

What about the inhibition [16] of the same molecule?
Its inhibition is under 50%.

What about the Ki [17] of the same molecule?
The Ki was over 1000 nM.

And the Stability [18]?
Its Stability is “Stable”.

And the inhibition [19]?
Its inhibition is under 50%.

And the Ki [20]?
The Ki was 30 nM.

And the Ki [21]?
Its Ki is 48 nM.

What about the inhibition [22] of the same molecule?
Its inhibition is 72%.

And the Ki [23]?
The Ki was 8 nM.

And the Ki [24]?
Its Ki is over 1000 nM.

Which Activity [25] does the source give for `CN1CCN(CCc2ccc(Cl)c(Cl)c2)CC1` here?
Its Activity is “Active”.

Which results are given for `COc1ccc2c(c1)CCN1CC2OC1C(F)CCc1ccccc1` (stereo unspecified)?
inhibition [26]: 0%; inhibition [27]: 0%; inhibition [6]: 0%; inhibition [28]: 8%

With `COc1ccc2c(c1)CCN(CCCCc1ccccc1)CC2O` (stereo unspecified) as the molecule, how does the inhibition [29] read?
The inhibition was 22%.

And the Ki [20]?
Its Ki is 706 nM.
